# Assay outcomes (PubChem)
# TDP2 inh = TDP2 (human) inhibition, absorbance primary screen | recombinant TDP2, T5PNP hydrolysis, p-nitrophenol absorbance 415 nm | inhibition, % at 12.8 µM | hit rate 0.34% among 370,000 | O95551;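 active = inhibition above the mean of all tested compounds plus 3 SD, set per campaign, cut at about 25% in these data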;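 also: 0% = DMSO with enzyme and 100% = buffer with substrate but no TDP2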
#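 Material: recombinant human TDP2; quantity: TDP2 enzyme at 120 nM final; medium: Tris-HCl pH 7.5 with MgCl2; compound: single concentration, 12.8 µM nominal, with 1% DMSO; incubation: 2 h enzyme incubation at 37 °C; signal: epi absorbance; measure: percent inhibition; benchmarks: high control without enzyme, low control DMSO plus TDP2; repeats: singlicate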
# GSTO1 inh = counter-screen for RBBP9 inhibitors: inhibitors of human GSTO1. P78417. recombinant GSTO1, activity-based probe fluorescence polarization. inhibition, % at 5.96 µM. hit rate 1.1% among 300,000. AID 1974;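 active = inhibition above the campaign mean inhibition plus 3 SD, cut at about 35% in these data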;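 also: 0% = GSTO1-1 with DMSO and 100% = wells lacking GSTO1-1 enzyme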
# Target sequence (P78417 whole entry, looked up): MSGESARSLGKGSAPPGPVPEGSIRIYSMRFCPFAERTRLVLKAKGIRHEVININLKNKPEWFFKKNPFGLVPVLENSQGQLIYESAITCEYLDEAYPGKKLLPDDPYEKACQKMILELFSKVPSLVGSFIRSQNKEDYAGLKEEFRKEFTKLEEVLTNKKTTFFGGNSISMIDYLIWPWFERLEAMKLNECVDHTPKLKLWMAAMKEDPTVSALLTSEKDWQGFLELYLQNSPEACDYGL
# eLon inh = E. coli protease La inhibition. purified E. coli Lon protease, fluorescence polarization. inhibition, % at 7.94 µM. hit rate 0.42% among 360,000; in the data active = inhibition above about 13%, passing the limit was not always enough;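 also: 0% = enzyme with probe and DMSO and 100% = no enzyme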
# PAD4 inh = inhibitors of human PAD4; recombinant PAD4, RCA probe fluorescence polarization; AID 485272; hit rate 0.41% among 330,000; inhibition, % at 6.36 µM; Q9UM07;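 active = percent inhibition above a cutoff equal to the mean of all tested compounds plus 3 SD, cut at about 15% in these data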;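 also: 0% = PAD4 with RCA probe and DMSO and 100% = probe without PAD4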
# PRMT1 FP inh = PRMT1 (human) inhibition, primary screen; recombinant PRMT1, activity-based probe fluorescence polarization; inhibition, % at 2.79 µM; Q99873; hit rate 1.3% among 370,000;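 active = inhibition above about 21% made by adding two undisclosed values, limit read from the data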
# Target sequence (Q99873 whole entry, looked up): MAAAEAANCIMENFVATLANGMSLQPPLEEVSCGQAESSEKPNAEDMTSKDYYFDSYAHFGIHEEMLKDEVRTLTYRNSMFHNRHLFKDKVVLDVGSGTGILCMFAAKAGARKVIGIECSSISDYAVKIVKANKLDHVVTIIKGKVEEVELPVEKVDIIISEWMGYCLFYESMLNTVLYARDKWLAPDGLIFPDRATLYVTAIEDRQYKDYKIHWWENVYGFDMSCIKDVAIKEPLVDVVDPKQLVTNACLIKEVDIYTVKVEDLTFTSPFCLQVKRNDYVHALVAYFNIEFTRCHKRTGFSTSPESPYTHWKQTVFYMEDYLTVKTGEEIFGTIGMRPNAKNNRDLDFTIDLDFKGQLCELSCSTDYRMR
# PAD4 FP conf = confirmation of human PAD4 inhibitors | recombinant PAD4, RCA probe fluorescence polarization | inhibition, % at 6.36 µM | hit rate 28% among 1,200 | shares compounds with PAD4 inh | AID 488796;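 active = mean inhibition across replicates above the hit cutoff set by the earlier primary screen, cut at about 15% in these data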;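 also: inhibitors block active-site labeling by the probe so polarization falls; 0% = PAD4 with probe and DMSO and 100% = probe without PAD4 enzyme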
# E coli Lon conf = confirmation of E. coli Lon protease inhibitors. inhibition, % at 7.94 µM. purified E. coli Lon, fluorescence polarization. hit rate 31% among 1,400. shares compounds with eLon inh; in the data active = inhibition above about 16%;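 also: 0% = enzyme with probe and DMSO and 100% = no enzyme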
# PRMT1 inh conf = confirmation of human PRMT1 inhibitors. shares compounds with PRMT1 FP inh. recombinant His-PRMT1, activity-based probe fluorescence polarization. hit rate 42% among 3,300. inhibition, % at 2.79 µM. AID 687036;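 active = mean inhibition across replicates above the hit cutoff derived for the earlier primary screen, cut at about 22% in these data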
# TDP2 inh conf = human TDP2 inhibition, confirmation. hit rate 22% among 1,100. inhibition, % at 12.8 µM. recombinant human TDP2, absorbance read-out. shares compounds with TDP2 inh; in the data active = inhibition above about 25%;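 also: 0% = vehicle with enzyme and 100% = no enzyme buffer only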
# Starred values were filed as active, the others as inactive; · = not tested or not shown; + = active, no number. Shown are actives, neighbours in structure and some others; about 2.5% of the full set was active somewhere.
SMILES,TDP2 inh,GSTO1 inh,eLon inh,PAD4 inh,PRMT1 FP inh,PRMT1 inh conf,others
COP(=S)(OC)SCn1nnc2ccccc2c1=O,5.8,·,-4.3,·,89.1*,74.3*,
CCOC(=O)c1c(/N=C/c2c(O)n(-c3ccc(F)cc3)c(=S)[nH]c2=O)sc2c1CCCC2,0.9,1.9,-6.0,1.8,27.3*,-7.7,
C=C1C(=O)C(C)=C2C(=O)N3Cc4[nH]c5ccccc5c4CC3(C(=O)OC)C12 (stereo not drawn),7.0,·,·,·,11.0,·,
COc1cc(C2c3cc4c(c(O)c3CC3COC(=O)C32)OCO4)cc(OC)c1OC (stereo not drawn),3.5,·,-5.5,·,0.6,·,
Cc1c(C=C2C(=O)NC(=O)NC2=O)c(=O)n(-c2ccccc2)n1C,11.7,-2.5,-28.0,-2.4,6.0,·,
CN1CC=C2C(C#N)=C(N)C(C#N)(C#N)C(c3ccncc3)C2C1 (stereo not drawn),·,12.9,57.4*,27.5*,·,·,PAD4 FP conf=6.5;E coli Lon conf=81.1*
CN1C(=O)C(Cc2ccccc2)C(=O)N(C)C1=O,10.5,·,-10.0,·,3.0,·,
Brc1ccc2c(c1)-n1nncc1CNC2,-12.7,·,·,·,-6.5,·,
O=c1c2ccccc2nc(-c2ccccc2)n1-c1ccccc1,7.7,-1.7,-9.4,-2.1,-1.6,·,
CCCCCN1C(=O)c2cc(OC)ccc2[C@@]2(C(=O)OCC)Cc3cc(OC)ccc3[C@@H]12,-8.2,·,-2.3,·,4.0,·,
COCCNC(=O)c1c(NC(=O)c2ccc(Br)o2)n(Cc2ccccc2)c2nc3ccccc3nc12,11.4,77.4*,-5.2,53.9*,-1.0,·,PAD4 FP conf=-9.6
CCOC(=O)c1c(/N=C/c2c(O)n(-c3ccccc3F)c(=S)[nH]c2=O)sc2c1CCCC2,4.0,-43.7,-31.0,-7.7,41.8*,15.0,
NC(=O)CSP(=O)(c1ccccc1)c1ccccc1,9.1,7.0,-8.2,2.3,37.7*,65.0*,
O=C(O)C1C2CC3CC(C2)CC1(n1ncc(N2CCC4(CC2)OCCO4)c(Cl)c1=O)C3 (stereo not drawn),-11.1,0.8,-6.3,-0.5,-4.6,·,
CCOC(=O)[C@]12Cc3cc(Cl)ccc3[C@H]1N(C1CCCCC1)C(=O)c1cc(OC)ccc12,5.7,·,-0.9,·,-2.4,·,
Cc1ccc(C(O)(C(=O)OC(C)C)C(O)c2ccc(F)cc2)cc1 (stereo not drawn),-5.3,·,·,·,-3.7,·,
O=[N+]([O-])c1ccc(N(CCO)CCO)c2c1no[n+]2[O-],8.0,·,65.8*,·,18.8,·,E coli Lon conf=31.5*
O=C(NCC1=C(c2cccc3ccccc23)C[C@@H]2CC[C@H]1N2Cc1ccco1)c1ccc([N+](=O)[O-])cc1,-2.9,·,-4.2,·,2.2,·,
CCOC(=O)CC[C@@H]1CC[C@]2(CCCN(Cc3cccnc3)C2)O1,8.9,·,·,·,0.6,·,
Cc1cccc(C(C)c2cnc[nH]2)c1C (stereo not drawn),-4.2,·,·,·,1.5,·,
O=C(NC(CCC(O)CO)P(=O)(Oc1ccccc1)Oc1ccccc1)OCc1ccccc1 (stereo not drawn),2.5,·,·,·,-3.5,·,
COC(=O)C1=C(c2cccc(OC)c2OC)C[C@@H]2CC[C@H]1N2C(=O)NCc1ccc(F)cc1,3.2,6.9,1.4,28.3*,-0.7,·,PAD4 FP conf=4.5
COCCOC(=O)c1c(N)n(Cc2ccco2)c2nc3ccccc3nc12,11.3,20.8,15.9*,-19.5,30.5*,10.8,E coli Lon conf=6.7
O=C1NC(=S)NC(=O)C1Cc1ccccc1O,3.7,·,-3.3,·,4.1,·,
CCN1/C(=C/C=C/C2=[N+](CC)c3ccccc3C2(C)C)C(C)(C)c2ccccc21,-0.6,·,+,·,155.5*,130.6*,E coli Lon conf=+
SMILES,TDP2 inh,GSTO1 inh,eLon inh,PAD4 inh,PRMT1 FP inh,PRMT1 inh conf,others
Cc1ccc2cc(C=C(C#N)C#N)c(Cl)nc2c1,17.6,24.5,163.9*,-4.9,51.6*,22.3*,E coli Lon conf=82.9*
C=CCN1C(=O)/C(=C/c2ccc3c(c2)CCCN3CCC)C(=O)NC1=S,-0.6,7.6,-57.0,-2.7,26.0*,8.3,
O=C(O)CCl,-9.2,·,·,·,2.4,·,
O=C1NC(=O)C(=Cc2c(Cl)cccc2Cl)C(=O)N1,-8.1,·,-23.7,·,31.5*,19.0,
COC(=O)C1=C(c2cccc(OCc3ccccc3)c2)C[C@@H]2CC[C@H]1N2C(=O)NCc1cc(C)oc1C(F)(F)F,-5.3,·,26.2*,0.6,2.6,·,E coli Lon conf=-3.5
CSCCC(c1nnnn1-c1c(C)cccc1C)N1CCC2(CC1)C(=O)NCN2c1ccccc1 (stereo not drawn),5.7,·,0.6,·,0.0,·,
C#C[C@]1(O)CC[C@H]2[C@@H]3CCC4=Cc5nc6nc7ccccc7n6cc5C[C@]4(C)[C@H]3CC[C@@]21C,4.7,-8.4,-38.7,18.5*,12.6,·,PAD4 FP conf=8.9
CCCC(=O)N1c2ccc(Cl)cc2C(c2ccccc2)=NCC1C(=O)NC(C)(C)C (stereo not drawn),-6.6,·,·,·,-2.6,·,
O=C1CC(c2cccnc2)=NN1c1ccccc1,46.3*,30.8,-5.2,52.4*,0.6,·,PAD4 FP conf=1.7;TDP2 inh conf=12.4
CN1CCN(c2ccc([N+](=O)[O-])c3no[n+]([O-])c23)CC1,24.6*,46.7*,130.6*,-10.2,112.0*,·,E coli Lon conf=101.7*;TDP2 inh conf=26.4*
CC(C)(C)NC(=O)CN1CCCN(C(=O)COc2ccc(Cl)c3ccccc23)CC1,-5.1,·,-3.0,-3.7,2.0,·,
CN1C(=O)C(=Cc2ccccc2OCc2ccc(Cl)cc2)C(=O)N(C)C1=O,-5.1,10.5,-8.3,5.4,3.5,·,
COc1ccc2c(c1)NP(=S)(c1ccccc1)N2C (stereo not drawn),1.2,·,53.0*,·,33.0*,2.1,E coli Lon conf=2.7
O=c1oc2ccccc2c(O)c1C(c1ccc([N+](=O)[O-])cc1)c1c(O)c2ccccc2oc1=O,15.3,·,-11.3,·,5.3,·,
CSc1ncc(/C=C2/C(=O)NC(=O)N(C3CCCCC3)C2=O)cn1,9.6,16.4,-20.4,-3.7,26.2*,19.5,
CN1C[C@H](CNC(=O)OCc2ccccc2)C[C@@H]2c3cccc4c3c(cn4C)C[C@H]21,0.3,2.7,75.8*,2.0,39.3*,6.7,E coli Lon conf=35.9*
O=c1c2ccccc2[se]n1-c1ccccc1,8.3,-20.0,1.1,74.8*,95.3*,·,PAD4 FP conf=79.7*
O=c1cc(C2CCNCC2)[nH][nH]1,55.9*,19.2,-3.2,36.9*,16.0,·,PAD4 FP conf=-1.2;TDP2 inh conf=5.1
C[C@@H]1CN([C@@H](C)CO)C(=O)CCCn2nncc2CO[C@H]1CN(C)C(=O)Oc1cccc2ccccc12,4.6,·,2.5,·,-3.4,·,
CCN(CC)c1ccc(C=C2C(=O)NC(=S)NC2=O)cc1,6.8,1.6,-9.0,0.2,9.9,·,
